In ChEMBL document CHEMBL4177753, “Structural Modification of Natural Product Ganomycin I Leading to Discovery of a α-Glucosidase and HMG-CoA Reductase Dual Inhibitor Improving Obesity and Metabolic Dysfunction in Vivo” (J Med Chem, 2018):
Active and inactive are the calls of the source.

How the values were obtained:
Mus musculus [1] = test: Upregulation of Il10 mRNA expression in ob/ob mouse ileum at 3 mg/kg administered daily via oral gavage for 31 days by RNA-seq analysis; format: functional, organism-based
Mus musculus [2] = test: Hypoglycemic activity in ob/ob mouse assessed as decrease in blood glucose AUC at 0.3 to 3 mg/kg administered daily via oral gavage for 25 days by OGTT; format: functional, organism-based
Procedure, shortened: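 Male ob/ob or high-fat-diet C57BL/6J mice dosed daily by gavage at 0.3–3.0 mg/kg. OGTT: glucose 2 g/kg orally after overnight fast. ITT: insulin 0.6 U/kg i.p. after 4 h fast. Glucometer readings at 0, 40, 80 and 120 min; AUC computed from the curves.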

Mus musculus [3] = test: Hypoglycemic activity in ob/ob mouse assessed as decrease in free diet blood glucose levels administered daily via oral gavage for 28 days; format: functional, organism-based
Procedure, shortened: (§1)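 Male ob/ob mice, n = 10 per group, daily gavage at 0.3, 1.0 or 3.0 mg/kg in soybean vehicle. Fasting and free-diet blood glucose and HbA1c measured.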

Mus musculus [4] = test: Antifibrotic activity in ob/ob mouse assessed as decrease in hepatic hydroxyproline levels at 3 mg/kg administered daily via oral gavage for 31 days; format: functional, organism-based
Mus musculus [5] = test: Hypolipidemic activity in antibiotic-treated ob/ob mouse assessed as decrease in hepatic free fatty acid levels at 3 mg/kg administered daily via oral gavage for 3 weeks; format: functional, organism-based
Procedure, shortened: (§2)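 Male ob/ob mice pretreated three weeks with ampicillin (1 g/L), vancomycin, neomycin, gentamycin and erythromycin. Groups of n = 8 given 3.0 mg/kg/day orally in soybean vehicle versus vehicle. Plasma and hepatic lipids, fasting glucose, OGTT (glucose 2 g/kg after overnight fast) and HbA1c measured.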

Mus musculus [6] = test: Hypolipidemic activity in ob/ob mouse assessed as decrease in plasma LDL-C levels at 3 mg/kg administered daily via oral gavage for 31 days relative to vehicle-treated control; format: functional; parameters: scale not given: the % may be the effect or the level left
Mus musculus [7] = test: Antiobesity activity in ob/ob mouse assessed as change in lean mass at 3 mg/kg administered daily via oral gavage for 31 days; format: functional, organism-based
Procedure, shortened: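 Male ob/ob mice, n = 10 per group, grouped by blood glucose and body weight. Daily gavage at 0.3, 1.0 or 3.0 mg/kg in soybean vehicle, with soybean vehicle controls and C57BL/6J controls. Body weight, cumulative food intake, LEE index, fat mass and lean mass recorded. Mean ± SEM, one-way ANOVA with Tukey test.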

Mus musculus [8] = test: Decrease in nitrate levels in ob/ob mouse colonic lumen at 3 mg/kg administered daily via oral gavage for 31 days by Griess assay; format: functional, organism-based
Procedure, shortened: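 Male ob/ob mice dosed daily by gavage in soybean vehicle. Nitrate measured in intestinal contents by Griess assay.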

Mus musculus [9] = test: Hypoglycemic activity in ob/ob mouse assessed as decrease in HbA1c levels administered daily via oral gavage for 31 days; format: functional, organism-based; procedure, shortened: as §1
Mus musculus [10] = test: Hypolipidemic activity in ob/ob mouse assessed as decrease in serum AST levels at 0.3 to 3 mg/kg administered daily via oral gavage for 31 days; format: functional, organism-based
Mus musculus [11] = test: Hypolipidemic activity in ob/ob mouse assessed as decrease in plasma triglyceride levels at 3 mg/kg administered daily via oral gavage for 31 days relative to vehicle-treated control; format: functional; parameters: scale not given: the % may be the effect or the level left
[12] = Inhibition of rat small intestinal mucosal alpha-glucosidase using p-nitrophenyl-alpha-D-glucopyranoside as substrate after 40 mins by colorimetric method
Procedure, shortened: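 Rat small intestinal mucosal α-glucosidase; several compound concentrations, each run three times in parallel; phosphate-buffer control replaces compound, blank replaces enzyme. Absorbance at 405 nm; % inhibition = blank-corrected OD of test versus control; IC50 derived from the concentration gradient.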

Mus musculus [13] = test: Toxicity in C57BL/6J mouse assessed as effect on behavior at 30 mg/kg administered daily via oral gavage for 3 months; format: organism-based; conditions: in vivo
Procedure, shortened: (§3)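 Long-term safety study in C57BL/6J mice, 20 male and 20 female, sorted by gender, blood glucose and body weight into four groups (n = 10 each). Treated groups of each sex got 30.0 mg/kg daily by oral gavage in soybean vehicle. Vehicle groups got an equal volume of soybean. Dosing ran three months, with behavior, survival, body weight, blood glucose, liver function and organ coefficients recorded.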

Mus musculus [14] = test: Hypolipidemic activity in ob/ob mouse assessed as decrease in plasma triglyceride levels administered daily via oral gavage for 31 days; format: functional, organism-based
Neisseria = test: Decrease in Neisseri levels in cecum of ob/ob mouse at 3 mg/kg administered daily via oral gavage for 31 days by 16S rRNA gene high-throughput sequencing method; format: functional, organism-based
Procedure, shortened: (§4)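 Male ob/ob mice dosed daily by gavage at 1.0 or 3.0 mg/kg, compared with vehicle group. DNA extracted from about 150 mg caecum contents. 16S rRNA V3–V4 region amplified and sequenced on Illumina HiSeq PE250. Community compared by NMDS/MRPP; discriminant taxa identified by LEfSe.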

Mus musculus [15] = test: Hypolipidemic activity in antibiotic-treated ob/ob mouse assessed as decrease in plasma LDL-C levels at 3 mg/kg administered daily via oral gavage for 3 weeks; format: functional, organism-based; procedure, shortened: as §2
Mus musculus [16] = test: Downregulation of Tnfa mRNA expression in ob/ob mouse ileum at 3 mg/kg administered daily via oral gavage for 31 days by RNA-seq analysis; format: functional, organism-based
Lachnospiraceae = test: Increase in Lachnospiraceae levels in cecum of ob/ob mouse assessed as increase in level of gut butyrate at 3 mg/kg administered daily via oral gavage for 31 days by GC-MS analysis; format: functional, organism-based
Procedure, shortened: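 Feces collected from ob/ob mice after 3.0 mg/kg gavage treatment; samples lyophilized, ground, 40 mg powder extracted with 1 mL MeOH, sonicated, centrifuged; supernatant analysed for short-chain fatty acids by GC-MS.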

Betaproteobacteria = test: Decrease in Betaproteobacteria levels in cecum of ob/ob mouse at 1 to 3 mg/kg administered daily via oral gavage for 31 days by 16S rRNA gene high-throughput sequencing method; format: functional, organism-based; procedure, shortened: as §4
Mus musculus [17] = test: Upregulation of Muc-1 mRNA expression in ob/ob mouse ileum at 3 mg/kg administered daily via oral gavage for 31 days by RNA-seq analysis; format: functional, organism-based
Mus musculus [18] = test: Hypolipidemic activity in ob/ob mouse assessed as decrease in liver triglyceride levels at 0.3 to 3 mg/kg administered daily via oral gavage for 31 days; format: functional, organism-based
Mus musculus [19] = test: Toxicity in C57BL/6J mouse assessed as effect on body weight at 30 mg/kg administered daily via oral gavage for 3 months; format: organism-based; conditions: in vivo; procedure, shortened: as §3
[20] = Tmax in Sprague-Dawley rat at 2 mg/kg, po; format: ADME, organism-based; conditions: in vivo
Procedure, shortened: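 Six male Sprague-Dawley rats (0.21–0.23 kg) dosed orally at 2.0 mg/kg; blood from orbital vein at 0–16 h into heparinized tubes; plasma protein precipitated with methanol plus internal standard. Quantified by UPLC–Q-TOF MS, ESI positive, single ion monitoring (m/z 367.2637); linear range 0.54–107 ng/ml.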

Mus musculus [21] = test: Upregulation of occludin mRNA expression in ob/ob mouse ileum at 3 mg/kg administered daily via oral gavage for 31 days by RNA-seq analysis; format: functional, organism-based
Mus musculus [22] = test: In vivo inhibition of alpha-glucosidase activity in ob/ob mouse assessed as reduction of blood glucose AUC at 0.3 to 3 mg/kg administered daily via oral gavage for 32 days by OMTT; format: functional, organism-based
Procedure, shortened: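 Male ob/ob mice given 0.3–3.0 mg/kg daily by gavage; after overnight fast, sucrose (OSTT) or maltose (OMTT) 4.0 g/kg given orally; blood glucose by glucose meter at 0, 40, 80 and 120 min; AUC calculated from the time course.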

CC(C)=CCC/C(C)=C/CCC1=C[C@H](c2ccc(C(C)(C)C)cc2)OC1=O
60 nM: IC50 [12]
7 h: Tmax [20]
47%: Activity (Mus musculus [11])
51%: Activity (Mus musculus [6])
Non-Toxic: Activity (Mus musculus [13]) | Activity (Mus musculus [19])
active: Activity (Mus musculus [1]) | Activity (Mus musculus [2]) | Activity (Mus musculus [3]) Dose-dependent effect | Activity (Mus musculus [4]) | Activity (Mus musculus [8]) | Activity (Mus musculus [9]) Dose-dependent effect | Activity (Mus musculus [10]) | Activity (Mus musculus [14]) Dose-dependent effect | Activity (Neisseria) | Activity (Mus musculus [16]) | Activity (Lachnospiraceae) | Activity (Betaproteobacteria) | Activity (Mus musculus [17]) | Activity (Mus musculus [18]) | Activity (Mus musculus [21]) | inhibition (Mus musculus [22])
inactive: Activity (Mus musculus [5]) | Activity (Mus musculus [7]) | Activity (Mus musculus [15])
